The source made the active and inactive calls.
Legend:
[1] = Apparent permeability across human Caco2 cells at 200 uM by LC/MS analysis; type: ADME, cell-based; details: Caco-2
Method in brief: (§1)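 Caco-2 monolayers (passages 55−75; DMEM with 10% FBS, 1% L-glutamine, 1% nonessential amino acids, 37 °C, 5% CO2) used for apparent permeability; compound quantified by LC-MS.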

[2] = tested on: Rattus norvegicus; assay: Induction of constipation in fasted Sprague-Dawley rat assessed as inhibition of castor oil-induced diarrhea at 16 umol/kg, po administered 5 mins prior to castor-oil challenge measured up to 8 hrs; type: organism-based; details: in vivo
Method in brief: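 Drug-naive rats, 200−250 g, fasted ~16 h with water, then 1 h in individual wire-mesh cages without food or water. Oral test item or vehicle; 5 min later 1 mL castor oil by gavage. Diarrhea presence checked hourly to 8 h, scored by fecal boli weight and consistency.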

[3] = biological target: T1, Mu-type opioid receptor (Homo sapiens, UniProt P35372); assay: Displacement of [3H]DAMGO from mu-opioid receptor expressed in CHOK1 cells after overnight incubation by scintillation proximity assay; type: cell-based, CHO-K1
T1 sequence (P35372 whole entry): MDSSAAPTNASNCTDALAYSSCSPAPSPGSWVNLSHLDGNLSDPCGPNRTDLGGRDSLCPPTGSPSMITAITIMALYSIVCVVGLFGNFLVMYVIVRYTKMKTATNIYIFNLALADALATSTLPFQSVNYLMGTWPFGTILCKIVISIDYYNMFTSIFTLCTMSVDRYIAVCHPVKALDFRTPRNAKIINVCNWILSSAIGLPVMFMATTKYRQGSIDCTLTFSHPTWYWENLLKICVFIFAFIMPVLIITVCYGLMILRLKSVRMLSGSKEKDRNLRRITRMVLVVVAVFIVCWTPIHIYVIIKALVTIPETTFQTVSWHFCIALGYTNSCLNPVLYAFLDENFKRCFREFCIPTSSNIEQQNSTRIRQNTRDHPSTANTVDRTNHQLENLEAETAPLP

[4] = tested on: Rattus norvegicus; assay: Antinociceptive activity in Sprague-Dawley rat chronic constriction model assessed as reduction in Von Frey filament-induced mechanical allodynia in contralateral hind paw at 8 umol/kg, po; type: functional, organism-based
[5] = Selectivity ratio of Ki for kappa-opioid receptor to Ki for mu-opioid receptor
Method in brief: (§2)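 Competitive displacement scintillation proximity assay on frozen membranes from CHO-K1 cells stably expressing human MOR, DOR or KOR, with wheatgerm agglutinin-coated SPA beads. Labels: MOR [3H]DAMGO, DOR [3H]DPDPE, KOR [3H]diprenorphine. Eight compound concentrations from 10 pM to 1 μM. Three independent experiments, each in triplicate, reported as mean ± SEM. The ratio is each Ki divided by the MOR Ki.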

[6] = tested on: Rattus norvegicus; assay: Antinociceptive activity in Sprague-Dawley rat chronic constriction injury model assessed as paw withdrawal threshold to von Frey filament-induced pain at 5 and 16 umol/kg, iv administered as bolus injection measured at 15 mins; type: functional, organism-based
Method in brief: (§3)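 Male SD rats (160−200 g at purchase) with CCI of left sciatic nerve (four loose silk ligatures, Bennett-Xie) under isoflurane. Single iv bolus doses 0.16 to 16 μmol/kg.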

[7] = tested on: Rattus norvegicus; assay: Antinociceptive activity in Sprague-Dawley rat chronic constriction model assessed as reduction in Von Frey filament-induced mechanical allodynia in contralateral hind paw at 5 umol/kg, iv administered as bolus injection; type: functional, organism-based
[8] = tested on: Caco-2; assay: Permeability across human Caco2 cells at 200 µM by LC/MS analysis in presence of lactose; type: ADME, cell-based; details: caco-2, 200 µM; method in brief: as §1
[9] = tested on: Rattus norvegicus; assay: Antinociceptive activity in Sprague-Dawley rat chronic constriction model assessed as reduction in Von Frey filament-induced mechanical allodynia in ipsilateral hind paw at 5 umol/kg, iv administered as bolus injection 5 mins post-naloxone coadministration; type: functional, organism-based
Method in brief: (§4)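 CCI rats (n = 6) given single sc naloxone hydrochloride 10 mg/kg or vehicle 5 min before single iv bolus of test item.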

[10] = tested on: Rattus norvegicus; assay: Antinociceptive activity in Sprague-Dawley rat chronic constriction injury model assessed as reduction in Von Frey filament-induced mechanical allodynia in ipsilateral hind paw at 8 and 16 umol/kg, po at 0.75 to 1 hr; type: functional, organism-based
[11] = tested on: Rattus norvegicus; assay: Antinociceptive activity in Sprague-Dawley rat chronic constriction injury model assessed as paw withdrawal threshold to von Frey filament-induced pain at 5 and 16 umol/kg, iv administered as bolus injection measured up to 1.5 hrs; type: functional, organism-based; method in brief: as §3
[12] = tested on: Rattus norvegicus; assay: Antinociceptive activity in po dosed Sprague-Dawley rat chronic constriction injury model assessed as reduction in Von Frey filament-induced mechanical allodynia in ipsilateral hind paw; type: functional
[13] = biological target: T1, Mu-type opioid receptor; assay: Agonist activity at mu-opioid receptor in human SH-SY5Y cells assessed as inhibition of forskolin-stimulated cAMP accumulation after 30 mins by immunoassay; type: functional, cell-based
[14] = biological target: Delta-type opioid receptor (Homo sapiens, UniProt P41143); assay: Displacement of [3H]DPDPE from delta-opioid receptor expressed in CHOK1 cells after overnight incubation by scintillation proximity assay; type: cell-based, CHO-K1
Chain of Delta-type opioid receptor (P41143 whole entry): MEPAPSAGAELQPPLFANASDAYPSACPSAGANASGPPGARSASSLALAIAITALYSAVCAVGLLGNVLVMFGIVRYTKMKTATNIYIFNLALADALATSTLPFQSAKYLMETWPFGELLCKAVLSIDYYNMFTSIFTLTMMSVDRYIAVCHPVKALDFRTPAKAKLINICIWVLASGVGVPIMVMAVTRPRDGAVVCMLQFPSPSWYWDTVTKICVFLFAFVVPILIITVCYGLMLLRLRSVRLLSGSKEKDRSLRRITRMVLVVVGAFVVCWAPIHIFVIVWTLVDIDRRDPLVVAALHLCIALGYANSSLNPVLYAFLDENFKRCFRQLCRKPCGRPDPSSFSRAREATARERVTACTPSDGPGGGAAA
Method in brief: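 Competitive displacement of [3H]DPDPE from human DOR in membranes of stably transfected CHOK1 cells, WGA-coated SPA beads. Eight concentrations, 10 pM to 1 μM; three independent experiments in triplicate, mean ± SEM.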

[15] = tested on: Rattus norvegicus; assay: Effect on gastrointestinal motility in fasted Sprague-Dawley rat assessed as gastrointestinal propulsion of charcoal meal at 16 umol/kg, po administered prior to charcoal meal measured after 1 hr ( Rvb = 66.5 3.8% ); type: ADME, organism-based; details: in vivo
Method in brief: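 Rats 200−250 g fasted ~16 h (water allowed), n = 8 per group, dosed orally just before gavage of 1 mL aqueous 10% activated charcoal/5% gum Arabic. Killed 1 h later (ip pentobarbital, cervical dislocation); small intestine length pylorus to ileocecal junction and farthest charcoal front measured as % propulsion.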

[16] = tested on: Caco-2; assay: Permeability across human Caco2 cells at 200 µM by LC/MS analysis in presence of glucose; type: ADME, cell-based; details: caco-2, 200 µM; method in brief: as §1
[17] = Selectivity ratio of Ki for delta-opioid receptor to Ki for mu-opioid receptor; method in brief: as §2
[18] = Half life in human plasma at 1 mg/ml by RP-HPLC analysis; type: ADME, cell-free
[19] = tested on: Rattus norvegicus; assay: Antinociceptive activity in Sprague-Dawley rat chronic constriction injury model assessed as reduction in Von Frey filament-induced mechanical allodynia in ipsilateral hind paw at 8 and 16 umol/kg, po up to 2 hrs; type: functional, organism-based
[20] = tested on: Rattus norvegicus; assay: Antinociceptive activity in iv dosed Sprague-Dawley rat chronic constriction injury model assessed as paw withdrawal threshold to von Frey filament-induced pain administered as bolus injection; type: functional; method in brief: as §3
[21] = tested on: Caco-2; assay: Permeability across human Caco2 cells at 200 µM by LC/MS analysis in presence of galactose; type: ADME, cell-based; details: caco-2, 200 µM; method in brief: as §1
[22] = tested on: Rattus norvegicus; assay: Antinociceptive activity in Sprague-Dawley rat chronic constriction model assessed as reduction in Von Frey filament-induced mechanical allodynia in contralateral hind paw at 2 umol/kg, iv administered as bolus injection; type: functional, organism-based
[23] = tested on: Rattus norvegicus; assay: Antinociceptive activity in Sprague-Dawley rat chronic constriction model assessed as reduction in Von Frey filament-induced mechanical allodynia in ipsilateral hind paw at 2 umol/kg, iv administered as bolus injection 5 mins post-naloxone coadministration; type: functional, organism-based; method in brief: as §4
[24] = tested on: Rattus norvegicus; assay: Antinociceptive activity in Sprague-Dawley rat chronic constriction injury model assessed as reduction in Von Frey filament-induced mechanical allodynia in ipsilateral hind paw at 8 umol/kg, po; type: functional, organism-based
[25] = tested on: Plasma; assay: Plasma concentration in Sprague-Dawley rat at 10 umol/kg, po from 30 to 60 mins by LC/MS analysis; type: ADME, organism-based; details: in vivo, BLD = below limit of detection
Method in brief: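 Male SD rats, 280−310 g, gavaged with 500 μL of […] aqueous solution (10 μmol/kg). Tail-vein blood at 30, 60, 90 min into heparin tubes; plasma protein-precipitated with 3 volumes acetonitrile, supernatant quantified by LC-MS; n = 4.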

[26] = tested on: Rattus norvegicus; assay: Antinociceptive activity in Sprague-Dawley rat chronic constriction injury model assessed as paw withdrawal threshold to von Frey filament-induced pain 16 umol/kg, iv administered as bolus injection measured at 15 mins; type: functional, organism-based; method in brief: as §3

CC(C)NCC(O)COc1cccc2ccccc12 (configuration not stated) [PROPRANOLOL]
Papp at 200 µM [1]: 150 ×10⁻⁶ cm/s

NC(=O)[C@H](Cc1ccccc1)NC(=O)[C@H](Cc1c[nH]c2ccccc12)NC(=O)[C@@H]1CCCN1C(=O)[C@H](Cc1ccc(O)cc1)NC(=O)CCC(=O)N[C@@H]1O[C@H](CO)[C@@H](O[C@@H]2O[C@H](CO)[C@H](O)[C@H](O)[C@H]2O)[C@H](O)[C@H]1O
Activity [2]: Non-toxic
Ki [3]: 14.9 nM
Activity [4]: inactive
Ratio Ki [5]: 105
Activity [6]: Active
Papp at 200 µM [1]: 76 ×10⁻⁶ cm/s
Activity [7]: inactive
permeability [8]: impermeable
Activity [9]: inactive
Activity [10]: Active
Activity [11]: Active
Activity [12]: Dose-dependent effect
ED50 [12]: 19.6 µmol/kg
IC50 [13]: 590 nM
Ki [14]: 4750 nM
Activity [15]: 58.5%
permeability [16]: permeable
Ratio Ki [17]: 319
half-life at 1 mg/ml [18]: 57.3 min
Activity [19]: Active
ED50 [20]: 8.3 µmol/kg
permeability [21]: impermeable

CN1CC[C@]23c4c5ccc(O)c4O[C@H]2[C@@H](O)C=C[C@H]3[C@H]1C5 [MORPHINE]
Activity [4]: Active
Activity [22]: Active
ED50 [12]: 20.7 µmol/kg
Activity [23]: inactive
Activity [24]: Active
ED50 [20]: 2.6 µmol/kg

NC(=O)[C@H](Cc1ccccc1)NC(=O)[C@H](Cc1c[nH]c2ccccc12)NC(=O)[C@@H]1CCCN1C(=O)[C@@H](N)Cc1ccc(O)cc1 [ENDOMORPHIN-1]
Papp at 200 µM [1]: 0.11 ×10⁻⁶ cm/s
Cp [25]: BLD
Activity [26]: inactive

Source: ChEMBL document CHEMBL2157939 (J Med Chem, 2012)
